Measured values of several laboratories.
Each line is one published result; the experiments were not run side by side.
Target: Wee1-like protein kinase 2 (WEE2, Homo sapiens, UniProt P0C1S8)

c1cncc(-c2cccc(Nc3nccc(NC4CCCCC4)n3)c2)c1 — remaining binding (binding; competition with immobilised ligand; 10 µM): 100%
O=C(NCCCN1CCOCC1)c1ccc(Nc2nccc(-c3cc4ccccc4s3)n2)cc1 — remaining binding (binding; competition with immobilised ligand; 1 µM): 86%
COc1cnc(Nc2cccc(S(N)(=O)=O)c2)nc1N1CCN(c2ccccc2)CC1 — remaining binding (binding; competition with immobilised ligand; 1 µM): 96%
O=C(NCCCN1CCOCC1)c1ccc(Nc2ncc(Cl)c(-c3ccc(Cl)s3)n2)cc1 — remaining binding (binding; competition with immobilised ligand; 1 µM): 19%
CNCc1ccccc1-c1csc([C@@H](C)Nc2nc(C)nc3cc(OC)c(OC)cc23)c1 — remaining binding (cell-free assay; competition with immobilised ligand; 1 µM): 100%
C[C@@H](c1ccc(-n2cnc3c(N)ncnc32)cc1)N1CCc2nn(C)c(Cc3ccccc3)c2C1=O — remaining binding (binding; competition with immobilised ligand; 0.1 µM): 92%
Cc1cnn2ncc(-c3ccnc(N(C)C)n3)c2c1 — remaining binding (binding; 1 µM): 100%
O=C(Nc1cnc(Oc2ccc(F)cc2)nc1)N1CCc2ncccc2[C@@H]1c1ccc(F)cc1 — remaining binding (cell-free assay; competition with immobilised ligand; 1 µM): 95%
CN(CCCC(F)(F)F)c1nccc(-c2cnn3ncccc23)n1 — remaining binding (binding; 1 µM): 97%
O=C(NCc1ncc(C(F)(F)F)cc1Cl)c1ccc2c(c1)C1(CCS(=O)(=O)CC1)[C@H](C1CC1)N2S(=O)(=O)c1ccc(F)cc1 — remaining binding (cell-free assay; competition with immobilised ligand; 1 µM): 100%
CCN1CCN(Cc2ccc(C(=O)Nc3ccc(C)c(Oc4ccc5c(c4)CC(=O)N5)c3)cc2C(F)(F)F)CC1 — remaining binding (binding; competition with immobilised ligand; 1 µM): 100%
c1cnn2ncc(-c3ccnc(N4CCC45COC5)n3)c2c1 — remaining binding (binding; 1 µM): 76%
COc1cccc(CNC(=O)c2nc3scc(COCc4ccc(C(=O)O)cc4)c3c(=O)[nH]2)c1 — remaining binding (cell-free assay; competition with immobilised ligand; 1 µM): 96.9%
O=C(NCC1CCOCC1)c1n[nH]cc1NC(=O)c1c(F)cccc1F — remaining binding (binding; competition with immobilised ligand; 1 µM): 100%
N[C@@H]1CCN(c2nccc(-c3cnn4ncccc34)n2)C1 — remaining binding (binding; 1 µM): 100%
COc1cnc(Nc2cccc(S(N)(=O)=O)c2)nc1N1CCN(c2ccccc2)C(=O)C1 — remaining binding (binding; competition with immobilised ligand; 1 µM): 100%
CCCCN(CCCC)C(=O)CN1C[C@@H](c2cc(OC)c3c(c2)OCO3)[C@H](C(=O)O)[C@H]1CC(C)(C)CCC — remaining binding (cell-free assay; competition with immobilised ligand; 1 µM): 89.1%
C[C@H]1CCN(c2nccc(-c3cnn4ncccc34)n2)C1 — remaining binding (binding; 1 µM): 100%
Cc1cnc(Nc2ccc(C(=O)N3CCC(N4CCCC4)CC3)cc2)nc1-c1cc2ccccc2s1 — remaining binding (binding; competition with immobilised ligand; 1 µM): 15%
COc1ccnn2ncc(-c3ccnc(N(C)C)n3)c12 — remaining binding (binding; 1 µM): 96%
Cc1cc(-n2nc(Cc3cc(F)cc(C(F)(F)F)c3)nc2C)ccc1C(N)=O — remaining binding (cell-free assay; competition with immobilised ligand; 1 µM): 100%
